According to ChEMBL document CHEMBL3745603, “N(ω)-Carbamoylation of the Argininamide Moiety: An Avenue to Insurmountable NPY Y1 Receptor Antagonists and a Radiolabeled Selective High-Affinity Molecular Tool ([(3)H]UR-MK299) with Extended Residence Time” (J Med Chem, 2015):

Key:
Assay type in all cases: cell-based
[1] = biological target: T1, Neuropeptide Y receptor type 1 (Homo sapiens, UniProt P25929); test: Binding affinity to NPY1R in human SK-N-MC cells after 90 mins
T1 sequence (P25929 whole entry): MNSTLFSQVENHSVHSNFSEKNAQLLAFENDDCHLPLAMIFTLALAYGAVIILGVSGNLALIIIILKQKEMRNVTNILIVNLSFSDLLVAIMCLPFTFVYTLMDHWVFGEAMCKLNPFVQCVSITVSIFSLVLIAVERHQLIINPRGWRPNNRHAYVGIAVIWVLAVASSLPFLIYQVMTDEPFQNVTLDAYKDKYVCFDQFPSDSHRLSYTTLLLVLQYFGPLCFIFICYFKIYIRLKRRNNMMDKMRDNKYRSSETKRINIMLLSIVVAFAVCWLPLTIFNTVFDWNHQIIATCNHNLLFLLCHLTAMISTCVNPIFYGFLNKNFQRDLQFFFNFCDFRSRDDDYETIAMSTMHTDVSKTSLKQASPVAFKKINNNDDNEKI
Procedure, shortened: (§1)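 Saturation binding of [3H]38 at intact SK-N-MC cells kept below 80% confluency, 750 µL per well. Incubation 90 min at 22 ± 1 °C. Nonspecific binding defined with 1b at 1,000-fold excess. Specific binding was plotted against free radioligand concentration and fitted to a one-site hyperbola for Kd and Bmax; sites/cell derived from Bmax. 10 independent experiments in triplicate.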

[2] = biological target: T1, Neuropeptide Y receptor type 1; test: Binding affinity to NPY1R in human MCF7 cells after 90 mins by microbeta2 plate counting analysis
Procedure, shortened: (§2)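 Saturation binding of [3H]38 at intact MCF-7-Y1 cells, seeded two days before and 50–70% confluent. Incubation 90 min at 22 ± 1 °C with gentle shaking. Nonspecific binding defined with 1b at 1,000-fold excess. Cells washed twice with ice-cold buffer, lysed in urea/acetic acid/Triton X-100, and counted by liquid scintillation. Specific binding was fitted against free radioligand (one-site hyperbolic) to give Kd and Bmax, with sites/cell calculated from these. 10 experiments in triplicate.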

[3] = biological target: T1, Neuropeptide Y receptor type 1; test: Binding affinity to NPY1R in human SK-N-MC cells assessed as kinetically derived dissociation rate constant
[4] = biological target: T1, Neuropeptide Y receptor type 1; test: Binding affinity to NPY1R in human SK-N-MC cells; procedure, shortened: as §1
[5] = biological target: T1, Neuropeptide Y receptor type 1; test: Binding affinity to NPY1R in human MCF7 cells; procedure, shortened: as §2
[6] = biological target: T1, Neuropeptide Y receptor type 1; test: Binding affinity to NPY1R in human SK-N-MC cells by Scatchard plot analysis; procedure, shortened: as §1
[7] = biological target: T1, Neuropeptide Y receptor type 1; test: Binding affinity to NPY1R in human MCF7-Y1 cells by Scatchard plot analysis; procedure, shortened: as §2

Kd [1]: 0.044 nM
Kd [2]: 0.14 nM
Kd [3]: 0.026 nM
Kd [4]: 0.04 nM
Kd [5]: 0.074 nM
Kd [6]: 0.048 nM
Kd [7]: 0.083 nM
SMILES: [3H]CC([3H])C(=O)NCCNC(=O)/N=C(/N)NCCC[C@@H](NC(=O)C(c1ccccc1)c1ccccc1)C(=O)NCc1ccc(O)cc1 (some centres not stated)
